Active and inactive are the calls of the source. The calls are words filed in the database; no cut-off is given here.

What all share (format): cell-based
In series [1] the target is T1, Nuclear factor erythroid 2-related factor 2 (Mus musculus) (UniProt Q60795).
T1 sequence (whole entry): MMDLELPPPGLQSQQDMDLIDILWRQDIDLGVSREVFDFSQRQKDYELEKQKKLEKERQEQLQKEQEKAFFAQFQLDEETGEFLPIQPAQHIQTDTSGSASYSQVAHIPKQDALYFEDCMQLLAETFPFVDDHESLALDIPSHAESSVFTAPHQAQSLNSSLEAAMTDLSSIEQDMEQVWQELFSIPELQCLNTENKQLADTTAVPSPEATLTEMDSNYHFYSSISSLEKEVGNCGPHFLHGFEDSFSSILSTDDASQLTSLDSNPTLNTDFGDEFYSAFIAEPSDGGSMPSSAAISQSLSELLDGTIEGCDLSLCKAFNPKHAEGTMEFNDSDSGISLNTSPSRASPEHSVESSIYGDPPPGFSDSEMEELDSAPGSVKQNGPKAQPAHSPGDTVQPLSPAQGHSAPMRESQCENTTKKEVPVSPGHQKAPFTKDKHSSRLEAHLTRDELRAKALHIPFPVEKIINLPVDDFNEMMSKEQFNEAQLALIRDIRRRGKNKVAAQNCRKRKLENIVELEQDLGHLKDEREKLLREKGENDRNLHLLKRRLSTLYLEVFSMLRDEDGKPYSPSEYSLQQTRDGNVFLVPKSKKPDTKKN
The series can be described thus: Activation of Nrf2 in mouse CATH.a cells assessed as increase in total Nrf2 protein level after 24 hrs by western blot analysis. The essentials:
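CATH.a cells (RPMI 1640, 8% horse serum, 4% FBS, 37 °C, 5% CO2) exposed to various concentrations for 24 h. Whole-cell lysate in RIPA buffer with protease inhibitors, 10% SDS-PAGE, Nrf2 immunoblot, chemiluminescence, densitometry normalized to β-actin. At least duplicate cultures, averaged, fold of untreated control ± SEM.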

Series [2] concerns the target T1, Nuclear factor erythroid 2-related factor 2 (Mus musculus). Description: Induction of Nrf2-dependent NQO1 protein expression in mouse CATH.a cells at 10 uM after 24 hrs by western blot analysis relative to control. Summed up: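 Cells (CATH.a) exposed to graded concentrations for 24 h, lysed in RIPA buffer with protease inhibitors. Equal protein separated on 10% SDS gel, blotted; primary antibodies overnight at 4 °C, HRP secondary, chemiluminescence. Densitometry normalized to β-actin. At least duplicate cultures, fold of untreated control ± SEM.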
A general note: A western blot detects proteins with antibodies after separation by electrophoresis.

The nature of series [3]: Cytotoxicity against mouse CATH.a cells assessed as cell viability at 0.1 to 2 uM after 72 hrs by LDH activity assay. Summed up: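 Seeded at 2.4 × 10⁴ CATH.a cells/well and exposed to the agent alone for 72 h. LDH in culture medium measured with 0.26 mM NADH, 2.87 mM pyruvate in 100 mM potassium phosphate pH 7.4; absorbance at 340 nm followed 5 min at 2 s intervals, room temperature. Duplicate cultures minimum; % untreated control ± SEM.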

Series [4] concerns the target T1, Nuclear factor erythroid 2-related factor 2 (Mus musculus). Description: Induction of Nrf2-dependent NQO1 gene expression in mouse CATH.a cells after 6 hrs by RT-PCR analysis. Summed up: (§1)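 CATH.a cells grown in RPMI 1640 with 8% horse serum and 4% FBS, exposed to graded concentrations for 6 h. mRNA analysed by RT-PCR with gene-specific primers, products run on 1% agarose gel, band densitometry normalized to GAPDH. At least duplicate cultures; fold induction versus untreated control ± SEM.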

The target is the same in series [5]. Description: Induction of Nrf2-dependent HO1 gene expression in mouse CATH.a cells at 0.1 uM after 6 hrs by RT-PCR analysis. The essentials: as §1
Series [6] is described as follows: Cytotoxicity against mouse CATH.a cells assessed as cell viability at 0.1 to 2 uM after 72 hrs by ATP assay. Summed up:
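CATH.a cells seeded at 2.4 × 10⁴ cells/well, exposed to the agent alone for 72 h. Viability read as cellular ATP by CellTiter-Glo luminescence (2 min lysis, 10 min room temperature, 1 min read). At least duplicate cultures, percent of untreated control ± SEM.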

In the case of `COc1ccccc1S(=O)(=O)/C=C/c1ccccc1Cl`, the Activity result in series [1] was “Dose-dependent effect”; in series [3], “Non-toxic”; in series [4] it was “Dose-dependent effect”; in series [6] it was “Non-toxic”. In addition, the fold change (FC) in series [2] was determined as 4.43. For the same compound, the result in series [5] was inactive.

The values are drawn from ChEMBL document CHEMBL3124841, “Discovery of vinyl sulfones as a novel class of neuroprotective agents toward Parkinson's disease therapy” (J Med Chem, 2014).
